From ChEMBL document CHEMBL1138187, “2-(2-Thienyl)-5,6-dihydroxy-4-carboxypyrimidines as inhibitors of the hepatitis C virus NS5B polymerase: discovery, SAR, modeling, and mutagenesis” (J Med Chem, 2006) come the findings set out here.

Activity calls are given as the source filed them. The rule behind the calls is not given here. Where only a bound is given, the exact number is not on record here.

In data set [1] the target is RNA-directed RNA polymerase (Hepacivirus hominis) (UniProt O39930). In words: Inhibition of replication of HCV 1b BK RNA in Huh7 cells at 100 uM in presence of 10% fetal calf serum. In kind it is functional, cell-based. The note with it: Huh-7. The method, boiled down: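 Subgenomic HCV RNA replicon in Huh-7 cells, modified Bartenschlager procedure with 10% fetal calf serum; compounds first tested at a fixed 100 µM, with EC50 determined only where inhibition exceeded 50%; values averaged over at least three independent determinations.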

Another data set relates to Huh-7. The experiment in a line: Cytotoxicity against Huh7 cells upto 100 uM. The class given is functional, cell-based. The note with it: Homo sapiens.
Data set [2] concerns O=c1ccn([C@@H]2O[C@H](COP(=O)(O)OP(=O)(O)OP(=O)(O)O)[C@@H](O)[C@H]2O)c(=O)[nH]1. The experiment in a line: Activity against HCV 1b BK NS5B deltaC55-R158M mutant RNA polymerase. The note with it: Hepatitis C virus subtype 1b. The method, boiled down: (§1)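 HCV 1b-BK NS5B∆C55 (residues 1-536) carrying R158M or R158K, expressed in E. coli BL21(DE3) and purified. Polymerase run on a homopolymeric template RNA with UTP as substrate; IC50 and UTP Km measured in duplicate.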

For data set [3] the test system is unchanged. In words: Activity against HCV 1b BK NS5B deltaC55-R158K mutant RNA polymerase. The note with it: Hepatitis C virus subtype 1b. A digest of the protocol:
as §1

For data set [4] the test system is unchanged. In words: Activity against HCV 1b BK NS5B deltaC55 RNA polymerase. The note with it: Hepatitis C virus subtype 1b. A digest of the protocol: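 HCV genotype 1b BK-strain NS5B ΔC55 (residues 1-536) expressed in E. coli BL21(DE3) and purified; activity measured with a homopolymeric RNA template, assay run at pH 7.4 with Mg; IC50 is the mean of at least three independent determinations.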

In data set [5] the target is RNA-directed RNA polymerase (Hepacivirus hominis) (UniProt O39930). The experiment in a line: Inhibitory activity against HCV 1b BK NS5B deltaC55 RNA polymerase at 50 uM. As to conditions: Hepatitis C virus subtype 1b.
Data set [6] shares this target. In words: Inhibitory activity against HCV 1b BK NS5B deltaC55 RNA polymerase at 200 uM. The note with it: Hepatitis C virus subtype 1b.

In the case of `CS(=O)(=O)c1nc(O)c(O)c(C(=O)O)n1`, in data set [1], the inhibition result was “inactive”.

With `O=C(O)c1nc(-c2nccs2)nc(O)c1O`, the inhibition in data set [1] is less than 20%.

Turning to `O=C(Nc1ccsc1-c1nc(O)c(O)c(C(=O)O)n1)OCCc1ccccc1`, in data set [1], the inhibition is less than 20%.

`O=C(NCc1ccccc1Cl)Nc1ccsc1-c1nc(O)c(O)c(C(=O)O)n1`: the outcome with Huh-7 was inactive.

As for `O=C(O)c1nc(-c2cccs2)nc(O)c1O`, the inhibition entry in data set [1] is “inactive”.

For the molecule “RNA-directed RNA polymerase (Hepacivirus hominis) (from UniProt O39930) UNDEFINED MUTATION”, the Km came out at 15 µM in data set [2] and 20 µM in data set [3].

In the case of “RNA-directed RNA polymerase (Hepacivirus hominis), O39930”, the Michaelis constant (Km) in data set [4] amounted to 6 µM.

In data set [5], `O=C(O)c1nc(Cc2ccccc2)nc(O)c1O` returned an inhibition of 24%.

In turn, `O=C(O)c1nc(-c2nccn2Cc2ccccc2)nc(O)c1O` returned an inhibition in data set [5] of 30%.

In the case of `CSc1nc(O)c(O)c(C(=O)O)n1`, the inhibition in data set [5] came out at 55%. Besides, the inhibition entry in data set [1] was “inactive”.

As for `O=C(O)c1nc(C2CCCCC2)nc(O)c1O`, the inhibition result in data set [1] was “inactive”. In data set [6], this molecule had an inhibition of 31%.

In data set [5], `O=C(O)c1nc(-c2ncc[nH]2)nc(O)c1O` came in with an inhibition of 50%.

The molecule `CCCCc1nc(O)c(O)c(C(=O)O)n1` had an inhibition in data set [5] of 0%.
